Experimental data pooled from the literature.
Compare with care: the assays were run in different laboratories.
Organism: Escherichia coli
Observed: microbial growth

SMILES | assay | test system | setting | MIC
CCCCCCCCCC(=O)Oc1c(C)c(O)c(C(=O)/C=C/c2ccccc2)c(OC)c1C | broth dilution | ATCC25922 | – | 5000 µg/mL
Cc1ccc2nc(-c3ccc(Cl)c(Cl)c3)n(Cc3ccccc3)c2c1 | broth dilution | ATCC25922 | – | 32 µg/mL
Cc1c(CN(C)C(=O)/C=C/c2cnc3c(c2)CC(CCN)C(=O)N3)oc2ccccc12.Cl (stereo not drawn) | broth dilution | MG1655 | clinical isolate | 8 µg/mL
Cc1cc(C#N)ccc1C(=O)Nc1ccc(C(=O)N[C@@H](CC(N)=O)C(=O)Nc2ccc(C(=O)Nc3ccc(C(=O)Nc4ccc(C(=O)O)cc4)c(O)c3OC(C)C)cc2)cc1 | – | DSM1116 | – | 0.5 µg/mL
Cc1ccc(C)n1-c1ccc(-c2nnc(-c3cccc([N+](=O)[O-])c3)[nH]2)cc1 | broth dilution | ATCC10536 | 18 h | 250 µg/mL
CCCCCCC/C=C/C(=O)N1C(=O)/C(=C(/C)O)C(=O)C1CCC(=O)O (stereo not drawn) | – | K12, K12 | – | > 200 µg/mL
COc1cc(C(=O)Nc2ccc(C(=O)N[C@@H](CC(N)=O)C(=O)Nc3ccc(C(=O)Nc4ccc(C(=O)Nc5ccc(C(=O)O)cc5)c(O)c4OC(C)C)cc3)cc2)ccc1C#N | – | DSM1116 | – | < 0.03 µg/mL
COc1ccc(-c2nc3ccc(C)cc3[nH]2)cc1O | broth dilution | ATCC25922 | – | 64 µg/mL
COc1c(C)c(OS(=O)(=O)c2ccc3ccccc3c2)c(C)c(OS(=O)(=O)c2ccc3ccccc3c2)c1C(=O)/C=C/c1ccccc1 | broth dilution | ATCC25922 | – | 5000 µg/mL
N=C(N)c1cccc(OCc2ccc(COc3cccc(C(=N)N)c3)cc2)c1 | broth dilution | BW25113 | – | > 200 µg/mL
O=[N+]([O-])c1ccc(O)c2ncccc12 | broth dilution | ATCC25922 | – | 2 µg/mL
CCCc1nc(Cl)c2c(c1O)C(=O)C1=C(O)[C@]3(O)C(=O)C(C(N)=O)=C(O)[C@@H](N(C)C)[C@@H]3C[C@@H]1C2.Cl | broth dilution | ATCC25922 | – | 16 µg/mL
CC1=NN(CNc2ccc(C(=O)O)cc2)C(=O)C1=NNn1c(-c2ccccc2)nc2ccccc2c1=O | broth dilution | – | 24 h | 50.5 µM
CO[C@H]1O[C@H](COC(c2ccccc2)(c2ccccc2)c2ccccc2)[C@@H](OC(=O)c2ccc(C(C)(C)C)cc2)[C@H](OC(=O)c2ccc(C(C)(C)C)cc2)[C@H]1OC(=O)c1ccc(C(C)(C)C)cc1 | broth dilution | – | – | 1 µg/mL
CC(NCCCNC(=O)c1ccc(Cl)s1)c1cc2cc(Br)ccc2[nH]1 (stereo not drawn) | broth dilution | ATCC25922 | – | 32 µg/mL
N=C(N)c1ccc(OCc2ccc(COc3ccc(C(=N)N)cc3)cc2)cc1 | – | BW25113 | – | ≥ 200 µg/mL
O=C(CCCCCC[P+](c1ccccc1)(c1ccccc1)c1ccccc1)Nc1ccc(O)c(O)c1.[Br-] | broth dilution | ATCC25922 | 18 h | > 32 µg/mL
CC(C)Oc1c(NC(=O)c2ccc(NC(=O)[C@H](CC(N)=O)NC(=O)c3ccc(NC(=O)c4ccccc4[N+](=O)[O-])cc3)cc2)ccc(C(=O)Nc2ccc(C(=O)O)cc2)c1O | – | DSM1116 | – | 8 µg/mL
O=C(Nc1ncc([N+](=O)[O-])s1)c1cc2ccccc2s1 | – | – | – | < 50 µM
CCCCCCC#Cc1cncc(-c2nnc(SCc3ccc([N+](=O)[O-])o3)n2C)c1 | – | – | – | ≥ 20 µg/mL
CC(C)Oc1c(NC(=O)c2ccc(NC(=O)[C@H](CC(N)=O)NC(=O)c3ccc(NC(=O)c4ccc([N+](=O)[O-])cc4)cc3)cc2)ccc(C(=O)Nc2ccc(C(=O)O)c(F)c2)c1O | – | DSM1116 | – | 1 µg/mL
N=C(N)c1ccc(OCc2ccc(-c3ccccc3)cc2COc2ccc(C(=N)N)cc2)cc1 | broth dilution | ATCC25922 | – | 200 µg/mL
COc1c(C)c(OS(=O)(=O)c2ccc3ccccc3c2)c(C)c(O)c1C(=O)/C=C/c1ccccc1 | broth dilution | ATCC25922 | – | 5000 µg/mL
CC(C)Oc1c(NC(=O)c2ccc(NC(=O)[C@H](CC(N)=O)NC(=O)c3ccc(NC(=O)c4ccc([N+](=O)[O-])c5cccnc45)cc3)cc2)ccc(C(=O)Nc2ccc(C(=O)O)cc2)c1O | – | DSM1116 | – | 0.25 µg/mL
N=C(N)c1cccc(OCc2cccc(COc3cccc(C(=N)N)c3)c2)c1 | broth dilution | BW25113 | – | > 200 µg/mL
COc1ccc(-c2nc3ccccc3[nH]2)cc1O | broth dilution | ATCC25922 | – | 256 µg/mL
COc1cccc(NCc2ccc(Oc3ccccn3)cc2)c1 | – | – | – | > 50 µg/mL

SMILES | assay | test system | setting | MIC
N=C(N)c1ccc(OCCCCCCCCCCCOc2ccc(C(=N)N)cc2)cc1 | broth dilution | BW25113 | – | > 25 µg/mL
Cc1ccc2nc(-c3ccc(N(C)C)cc3)[nH]c2c1 | broth dilution | ATCC25922 | – | 64 µg/mL
C[C@@H](O)[C@H]1C(=O)N2C(C(=O)O)=C(SCCN=CN)C[C@H]12 | broth dilution | KCTC1682 | 16 h | 0.5 µM
Cc1ccc(C)n1-c1ccc(-c2nnc(-c3ccc(N(C)C)cc3)[nH]2)cc1 | broth dilution | ATCC10536 | 18 h | 250 µg/mL
CC(C)Oc1c(NC(=O)c2ccc(NC(=O)[C@H](CC(N)=O)NC(=O)c3ccc(NC(=O)c4ccc(C5(C(F)(F)F)N=N5)cc4)cc3)cc2)ccc(C(=O)Nc2ccc(C(=O)O)cc2)c1O | – | DSM1116 | – | 16 µg/mL
Clc1ccc(-c2nc3ccccc3[nH]2)c(Cl)c1 | broth dilution | ATCC25922 | – | 128 µg/mL
CN(C)[C@@H]1C(O)=C(C(N)=O)C(=O)[C@@]2(O)C(O)=C3C(=O)c4c(O)cccc4[C@@](C)(O)[C@H]3C[C@@H]12 | – | ATCC25922 | – | 4 µg/mL
CCn1cc(C(=O)O)c(=O)c2cc(F)c(N3CCNCC3)cc21 | broth dilution | ATCC 8739, ATCC8739 | – | 1 µM
Cc1ccc(C)n1-c1ccc(-c2nnc(-c3ccc(Br)cc3)[nH]2)cc1 | broth dilution | ATCC10536 | 18 h | 125 µg/mL
COc1c(C)c(OC(C)=O)c(C)c(OC(C)=O)c1C(=O)/C=C/c1ccccc1 | broth dilution | ATCC25922 | – | 5000 µg/mL
CC(C)Oc1c(NC(=O)c2ccc(NC(=O)[C@H](CC(N)=O)NC(=O)c3ccc(NC(=O)c4cc(=O)c(O)c[nH]4)cc3)cc2)ccc(C(=O)Nc2ccc(C(=O)O)cc2)c1O | – | DSM1116 | – | > 64 µg/mL
C=CCn1c(-c2ccc([N+](=O)[O-])cc2)nc2ccc(C)cc21 | broth dilution | ATCC25922 | – | 64 µg/mL
C[C@H]1COc2c(N3CCN(C)CC3)c(F)cc3c(=O)c(C(=O)O)cn1c23 | broth dilution | ATCC25922 | – | 0.25 µg/mL
CC1=NN(CNc2ccc(O)cc2)C(=O)C1=NNn1c(-c2ccccc2)nc2ccccc2c1=O | broth dilution | – | 24 h | 107 µM
COc1ccc(NCc2ccc(Oc3ccccn3)cc2)cc1 | – | – | – | > 25 µg/mL
O=[N+]([O-])c1ccc(-c2nc3cc(Cl)ccc3[nH]2)o1 | broth dilution | ATTC25922 | – | 8 µg/mL
CC(C)Oc1c(NC(=O)c2ccc(NC(=O)[C@H](CC(N)=O)NC(=O)c3ccc(NC(=O)c4ccc([N+](=O)[O-])c(OC(C)C)c4O)cc3)cc2)ccc(C(=O)Nc2ccc(C(=O)O)cc2)c1O | – | DSM1116 | – | > 64 µg/mL
COc1cccc(-c2nc3ccc(C)cc3[nH]2)c1 | broth dilution | ATCC25922 | – | 128 µg/mL
COc1cc(Cc2cnc(N)nc2N)cc(OC)c1OC | – | – | – | ~0.2 µM
CCCCCCC/C=C/C(=O)N1C(=O)/C(=C(\O)CCCC)C(=O)C1CC(C)C (stereo not drawn) | – | K12, K12 | – | > 200 µg/mL
CCCCCCC#Cc1cncc(-c2nnc(SCc3ccc([N+](=O)[O-])o3)n2C2CC2)c1 | – | – | – | ≥ 20 µg/mL
N=C(N)c1ccc(OCCCCCCCCCOc2ccc(C(=N)N)cc2)cc1 | broth dilution | BW25113 | – | > 25 µg/mL
Cc1ccc2nc(-c3ccco3)n(Cc3ccccc3)c2c1 | broth dilution | ATCC25922 | – | 128 µg/mL
N=C(N)c1ccc(OCc2cccc(COc3ccc(C(=N)N)cc3)c2)cc1 | – | BW25113 | – | > 200 µg/mL
CN[C@H](CC(C)C)C(=O)N[C@H]1C(=O)N[C@@H](CC(N)=O)C(=O)N[C@H]2C(=O)N[C@H]3C(=O)N[C@H](C(=O)N[C@H](C(=O)O)c4cc(O)cc(O)c4-c4cc3ccc4O)[C@H](O)c3ccc(c(Cl)c3)Oc3cc2cc(c3O[C@@H]2O[C@H](CO)[C@@H](O)[C@H](O)[C@H]2O[C@H]2C[C@](C)(N)[C@H](O)[C@H](C)O2)Oc2ccc(cc2Cl)[C@H]1O | broth dilution | ATCC25922 | 18 h | > 32 µg/mL
N=C(N)c1ccc(OCc2ccc(Br)cc2COc2ccc(C(=N)N)cc2)cc1 | broth dilution | ATCC25922 | – | > 200 µg/mL
CCCCCCC/C=C/C(=O)N1C(=O)/C(=C(\O)c2ccc(F)cc2)C(=O)C1CC(C)C (stereo not drawn) | – | K12, K12 | – | > 200 µg/mL
